Assay results reported in ChEMBL document CHEMBL1135423, “Acyl-protected hydroxylamines as spin label generators for EPR brain imaging” (J Med Chem, 2002).

Key:
Format in all cases: ADME, organism-based
[1] = tested on: Mus musculus; assay: Biodistribution in mice as total concentration of both oxidized and reduced forms in brain tissues, animals were sacrificed 60 minutes after dosing, in DMSO sol.; conditions: in vivo, 1 h
In short: (§1)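 Female C3H HenMTV⁻ mice (6-8 weeks old, 22-25 g; three per time point) were given an ip injection of 500 µL of 40 mM compound. They were euthanized at 10 or 60 min. Brain, heart, liver, kidney, spleen and blood were excised and each homogenized in ice-cold PBS. One half of each homogenate received K₃[Fe(CN)₆] (final 1 mM) to oxidize hydroxylamine to nitroxide. Total nitroxide plus hydroxylamine was read from EPR signal intensity.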

[2] = tested on: Mus musculus; assay: Biodistribution in mice as total concentration of both oxidized and reduced forms in spleen and animals were sacrificed 10 minutes after ip administration in DMSO solution; conditions: in vivo; in short: as §1
[3] = tested on: Mus musculus; assay: Biodistribution in mice as total concentration of both oxidized and reduced forms in liver and animals were sacrificed 10 minutes after dosing, in DMSO sol.; conditions: in vivo; in short: as §1
[4] = tested on: Mus musculus; assay: Biodistribution of compound (oxidized form) in liver tissue, animals were sacrificed 10 minutes after dosing, in DMSO sol.; conditions: in vivo
In short: (§2)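 In female C3H HenMTV⁻ mice (6-8 weeks, 22-25 g; three per time point), compound was injected ip as 500 µL of 40 mM solution. Animals were killed 10 or 60 min later. Brain, heart, liver, kidney, spleen and blood were removed and each homogenized in ice-cold PBS. Nitroxide (oxidized form) was quantified by EPR signal intensity in the half of each homogenate not treated with ferricyanide.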

[5] = tested on: Mus musculus; assay: Biodistribution in mice as total concentration of both oxidized and reduced forms in heart tissues, animals were sacrificed 60 minutes after dosing, in DMSO sol.; conditions: in vivo, 1 h; in short: as §1
[6] = tested on: Mus musculus; assay: Biodistribution of compound (oxidized form) in kidney tissue, animals were sacrificed 60 minutes after dosing, in DMSO sol.; conditions: in vivo, 1 h; in short: as §2
[7] = tested on: Mus musculus; assay: Biodistribution of compound (oxidized form) in spleen tissues, animals were sacrificed 60 minutes after dosing, in DMSO sol.; conditions: in vivo, 1 h; in short: as §2
[8] = tested on: Mus musculus; assay: Biodistribution of compound (oxidized form) in heart tissue, animals were sacrificed 60 minutes after dosing, in DMSO sol.; conditions: in vivo, 1 h; in short: as §2
[9] = tested on: Mus musculus; assay: Biodistribution in mice as total concentration of both oxidized and reduced forms in kidney tissues, animals were sacrificed 60 minutes after dosing, in DMSO sol.; conditions: in vivo, 1 h; in short: as §1
[10] = tested on: Mus musculus; assay: Biodistribution in mice as total concentration of both oxidized and reduced forms in liver tissues, animals were sacrificed 60 minutes after dosing, in DMSO sol.; conditions: in vivo, 1 h; in short: as §1
[11] = tested on: Mus musculus; assay: Biodistribution of compound (oxidized form) in brain tissue, animals were sacrificed 10 minutes after dosing, in DMSO sol.; conditions: in vivo; in short: as §2
[12] = tested on: Mus musculus; assay: Biodistribution of compound (oxidized form) in brain tissue, animals were sacrificed 60 minutes after dosing, in DMSO sol.; conditions: in vivo, 1 h; in short: as §2
[13] = tested on: Mus musculus; assay: Biodistribution of compound (oxidized form) in blood tissue, animals were sacrificed 10 minutes after dosing, in DMSO sol.; conditions: in vivo; in short: as §2
[14] = tested on: Mus musculus; assay: Biodistribution of compound (oxidized form) in kidney tissue, animals were sacrificed 10 minutes after dosing, in DMSO sol.; conditions: in vivo; in short: as §2
[15] = tested on: Mus musculus; assay: Biodistribution in mice as total concentration of both oxidized and reduced forms in blood and animals were sacrificed 10 minutes after ip administration in DMSO solution; conditions: in vivo; in short: as §1
[16] = tested on: Mus musculus; assay: Biodistribution of compound (total concentration of both oxidized and reduced forms) in brain tissues, animals were sacrificed 10 minutes after dosing, in DMSO; conditions: in vivo
In short: (§3)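 Female C3H HenMTV⁻ mice (6-8 weeks old, 22-25 g; three per time point) got one i.p. injection of 500 µL of 40 mM compound. They were euthanized at 10 or 60 min. Organs and blood were excised and homogenized separately in ice-cold PBS. One half of each homogenate received K₃[Fe(CN)₆] (final 1 mM) to oxidize hydroxylamine. Total nitroxide plus hydroxylamine was quantified by EPR signal intensity.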

[17] = tested on: Mus musculus; assay: Biodistribution in mice as total concentration of both oxidized and reduced forms in kidney and animals were sacrificed 10 minutes after dosing, in DMSO sol.; conditions: in vivo; in short: as §1
[18] = tested on: Mus musculus; assay: Biodistribution of compound (oxidized form) in spleen tissue, animals were sacrificed 10 minutes after dosing, in DMSO sol.; conditions: in vivo; in short: as §2
[19] = tested on: Mus musculus; assay: Biodistribution in mice as total concentration of both oxidized and reduced forms in heart tissues, animals were sacrificed 10 minutes after dosing, in DMSO sol.; conditions: in vivo; in short: as §1
[20] = tested on: Mus musculus; assay: Biodistribution of compound (oxidized form) in blood tissues, animals were sacrificed 60 minutes after dosing, in DMSO sol.; conditions: in vivo, 1 h; in short: as §2
[21] = tested on: Mus musculus; assay: Biodistribution in mice as total concentration of both oxidized and reduced forms in spleen tissues, animals were sacrificed 60 minutes after dosing, in DMSO sol.; conditions: in vivo, 1 h; in short: as §1
[22] = tested on: Mus musculus; assay: Biodistribution of compound (oxidized form) in heart tissue, animals were sacrificed 10 minutes after dosing, in DMSO sol.; conditions: in vivo; in short: as §2
[23] = tested on: Mus musculus; assay: Biodistribution of compound (oxidized form) in liver tissues, animals were sacrificed 60 minutes after dosing, in DMSO sol.; conditions: in vivo, 1 h; in short: as §2
[24] = tested on: Mus musculus; assay: Biodistribution in mice as total concentration of both oxidized and reduced forms in blood tissues, animals were sacrificed 60 minutes after dosing, in DMSO sol.; conditions: in vivo, 1 h; in short: as §1
[25] = tested on: Mus musculus; assay: Biodistribution of compound (oxidized form) in kidney tissue, animals were sacrificed 60 minutes after dosing, in DMSO solution; conditions: in vivo, 1 h; in short: as §2
[26] = tested on: Mus musculus; assay: Biodistribution of compound (oxidized form) in brain tissues, animals were sacrificed 10 minutes after dosing, in DMSO solution; conditions: in vivo; in short: as §2
[27] = tested on: Mus musculus; assay: Biodistribution of compound (total concentration of both oxidized and reduced forms) in blood tissues, animals were sacrificed 60 minutes after dosing, in DMSO; conditions: in vivo, 1 h; in short: as §3
[28] = tested on: Mus musculus; assay: Biodistribution of compound (oxidized form) in brain tissue, animals were sacrificed 60 minutes after dosing, in DMSO solution; conditions: in vivo, 1 h; in short: as §2
[29] = tested on: Mus musculus; assay: Biodistribution of compound (oxidized form) in spleen tissue, animals were sacrificed 10 minutes after dosing, in DMSO solution; conditions: in vivo; in short: as §2
[30] = tested on: Mus musculus; assay: Biodistribution of compound (total concentration of both oxidized and reduced forms) in heart tissues, animals were sacrificed 60 minutes after dosing, in DMSO; conditions: in vivo, 1 h; in short: as §3
[31] = tested on: Mus musculus; assay: Biodistribution of compound (total concentration of both oxidized and reduced forms) in liver tissues, animals were sacrificed 60 minutes after dosing, in DMSO; conditions: in vivo, 1 h; in short: as §3
[32] = tested on: Mus musculus; assay: Biodistribution of compound (oxidized form) in blood tissues, animals were sacrificed 60 minutes after dosing, in DMSO solution; conditions: in vivo, 1 h; in short: as §2
[33] = tested on: Mus musculus; assay: Biodistribution in mice, total concentration of both oxidized and reduced forms in brain tissues, animals were sacrificed 60 minutes after dosing, in DMSO; conditions: in vivo, 1 h; in short: as §1
[34] = tested on: Mus musculus; assay: Biodistribution of compound (oxidized form) in blood tissue, animals were sacrificed 10 minutes after dosing, in DMSO solution; conditions: in vivo; in short: as §2
[35] = tested on: Mus musculus; assay: Biodistribution in mice as total concentration of both oxidized and reduced forms in spleen and animals were sacrificed 10 minutes after ip dosing, in DMSO solution; conditions: in vivo; in short: as §1
[36] = tested on: Mus musculus; assay: Biodistribution of compound (oxidized form) in heart tissue, animals were sacrificed 60 minutes after dosing, in DMSO solution; conditions: in vivo, 1 h; in short: as §2
[37] = tested on: Mus musculus; assay: Biodistribution in mice as total concentration of both oxidized and reduced forms in blood and animals were sacrificed 10 minutes after ip dosing, in DMSO solution; conditions: in vivo; in short: as §1
[38] = tested on: Mus musculus; assay: Biodistribution of compound (oxidized form) in kidney tissue, animals were sacrificed 10 minutes after dosing, in DMSO solution; conditions: in vivo; in short: as §2
[39] = tested on: Mus musculus; assay: Biodistribution of compound (oxidized form) in spleen tissues, animals were sacrificed 60 minutes after dosing, in DMSO solution; conditions: in vivo, 1 h; in short: as §2
[40] = tested on: Mus musculus; assay: Biodistribution in mice as total concentration of both oxidized and reduced forms in kidney and animals were sacrificed 10 minutes after ip dosing, in DMSO solution; conditions: in vivo; in short: as §1
[41] = tested on: Mus musculus; assay: Biodistribution of compound (total concentration of both oxidized and reduced forms) in spleen tissues, animals were sacrificed 60 minutes after dosing, in DMSO; conditions: in vivo, 1 h; in short: as §3
[42] = tested on: Mus musculus; assay: Biodistribution of compound (oxidized form) in liver tissues, animals were sacrificed 60 minutes after dosing, in DMSO solution; conditions: in vivo, 1 h; in short: as §2
[43] = tested on: Mus musculus; assay: Biodistribution of compound (total concentration of both oxidized and reduced forms) in kidney tissues, animals were sacrificed 60 minutes after dosing, in DMSO; conditions: in vivo, 1 h; in short: as §3
[44] = tested on: Mus musculus; assay: Biodistribution of compound (total concentration of both oxidized and reduced forms) in heart tissues, animals were sacrificed 10 minutes after dosing, in DMSO; conditions: in vivo; in short: as §3
[45] = tested on: Mus musculus; assay: Biodistribution in mice as total concentration of both oxidized and reduced forms in liver and animals were sacrificed 10 minutes after ip administration in DMSO solution; conditions: in vivo; in short: as §1

COC(=O)C1CC(C)(C)N(OC(C)=O)C(C)(C)C1
Biodistribution [1]: 25 nM (g of tissue)-1 | Biodistribution [2]: 100 nM (g of tissue)-1 | Biodistribution [3]: 50 nM (g of tissue)-1 | Biodistribution [4]: 0 nM (g of tissue)-1 | Biodistribution [5]: 25 nM (g of tissue)-1 | Biodistribution [6]: 0 nM (g of tissue)-1 | Biodistribution [7]: 0 nM (g of tissue)-1 | Biodistribution [8]: 0 nM (g of tissue)-1 | Biodistribution [9]: 25 nM (g of tissue)-1 | Biodistribution [10]: 30 nM (g of tissue)-1 | Biodistribution [11]: 2 nM (g of tissue)-1 | Biodistribution [12]: 5 nM (g of tissue)-1 | Biodistribution [13]: 0 nM (g of tissue)-1 | Biodistribution [14]: 0 nM (g of tissue)-1 | Biodistribution [15]: 100 nM (g of tissue)-1 | Biodistribution [16]: 0 nM (g of tissue)-1 | Biodistribution [17]: 400 nM (g of tissue)-1 | Biodistribution [18]: 0 nM (g of tissue)-1 | Biodistribution [19]: 10 nM (g of tissue)-1 | Biodistribution [20]: 0 nM (g of tissue)-1 | Biodistribution [21]: 25 nM (g of tissue)-1 | Biodistribution [22]: 0 nM (g of tissue)-1 | Biodistribution [23]: 0 nM (g of tissue)-1 | Biodistribution [24]: 25 nM (g of tissue)-1

COC(=O)C1CC(C)(C)N(OC(C)=O)C1(C)C (stereo not drawn)
Biodistribution [25]: 0 nM (g of tissue)-1 | Biodistribution [4]: 0 nM (g of tissue)-1 | Biodistribution [26]: 0 nM (g of tissue)-1 | Biodistribution [27]: 25 nM (g of tissue)-1 | Biodistribution [28]: 5 nM (g of tissue)-1 | Biodistribution [29]: 0 nM (g of tissue)-1 | Biodistribution [30]: 25 nM (g of tissue)-1 | Biodistribution [31]: 30 nM (g of tissue)-1 | Biodistribution [32]: 0 nM (g of tissue)-1 | Biodistribution [33]: 25 nM (g of tissue)-1 | Biodistribution [11]: 2 nM (g of tissue)-1 | Biodistribution [34]: 0 nM (g of tissue)-1 | Biodistribution [35]: 100 nM (g of tissue)-1 | Biodistribution [36]: 0 nM (g of tissue)-1 | Biodistribution [37]: 100 nM (g of tissue)-1 | Biodistribution [38]: 0 nM (g of tissue)-1 | Biodistribution [39]: 0 nM (g of tissue)-1 | Biodistribution [40]: 400 nM (g of tissue)-1 | Biodistribution [41]: 25 nM (g of tissue)-1 | Biodistribution [42]: 0 nM (g of tissue)-1 | Biodistribution [43]: 25 nM (g of tissue)-1 | Biodistribution [44]: 100 nM (g of tissue)-1 | Biodistribution [22]: 0 nM (g of tissue)-1 | Biodistribution [45]: 50 nM (g of tissue)-1
